L major viab – Leishmania major promastigote growth inhibition, primary screen. Leishmania major promastigotes, resazurin fluorescence viability. inhibition, % at 10 µM. 200,000 tested, 9% active. AID 1063, 2008; in the data active = inhibition above about 50%;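 note: promastigotes grown with compound for 44 hours at 28 °C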
Beta cell apopt – inhibitors of cytokine-induced beta cell apoptosis, primary screen, luminescence | INS-1E cytokine-induced death, ATP luminescence, 48 h; percent of positive-control rescue, neutral wells zero | protection from apoptosis, % (test concentration not listed) | 300,000 tested, 0.8% active;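 active = Every replicate reaches about 75%, or at least half do and their mean reaches it too, limit read from the data; inconclusive = At least half of replicates reach the limit but their mean does not; inactive = Under half of replicates reach the limit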;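 note: 0% = cytokine-treated negative control wells and 100% = positive control rescue; higher means more ATP so stronger rescue from cytokine killing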
SKKanGAS inh – S. pyogenes SKKanGAS growth inhibitors in kanamycin, primary screen, streptokinase expression inhibitor project, SKKanGAS strain, BacTiter-Glo luminescence. 6 h. inhibition, % at 7.5 µM. 300,000 tested, 1.3% active. AID 1662, 2009;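 active = mean replicate score, as percent of positive control median, at least 50; inconclusive = mean below 50 but one replicate at or above 50; inactive = mean and every replicate below 50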;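 note: strain carries kanamycin resistance gene driven by streptokinase promoter and grows in 40 µg/ml kanamycin; loss of luminescence reflects streptokinase promoter inhibition or plain growth inhibition; 0% = median of DMSO wells and 100% = positive control at its reference dose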
Mdm2 MdmX PPI – inhibitors of human Mdm2-MdmX association, primary screen, cell-based, luminescence, split luciferase, SaOS-2, uHTS; SaOS-2 split-luciferase Mdm2/MdmX complementation; inhibition, % at 8 µM; 330,000 tested, 3% active; AID 485346, 2010;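 active = inhibition of at least 50% at 8 µM in the primary screen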
T cruzi repl – inhibitors of intracellular T. cruzi growth, primary screen, luminescence, NIH3T3 host cells | T. cruzi beta-gal in NIH3T3, 90 h | inhibition, % (test concentration not listed) | 300,000 tested, 1.4% active | AID 1885, 2009;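 active = mean inhibition across valid replicates above about 55%, limit read from the data; inconclusive = mean below that limit but half or more replicates reach it; inactive = mean below it, under half of replicates reach it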;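 note: signal also drops with host cell toxicity which is not excluded here; 0% = plate median of DMSO wells and 100% = zero luminescence signal; higher percent means less beta-gal luminescence so fewer parasites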
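Read-out: Parasite load inhibition, % | Test system: Mouse NIH/3T3 fibroblasts infected with β-gal-expressing T. cruzi Tulahuen C4 | Amount: 5,000 cells/well | Medium: DMEM, 2% fetal bovine serum | Signal: GalScreen β-gal luminescence, detergent lysis, 60 min | Timing: 3 h attach, ≥90 h co-culture | Also added: Tulahuen C4 trypomastigotes, 5000/well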
CSC inhib – cancer stem cell viability inhibitors, primary screen, luminescence. cancer stem cell-like cells viability. AID 2717, 2010. inhibition, % at 7.5 µM. 300,000 tested, 1.1% active; in the data active = inhibition above about 75%; inconclusive = no clear call, values can overlap the other calls; tested in HMLE shEcad cells
Mdm2 MdmX conf – Mdm2-MdmX complex disruptors, retested hits, confirmation, luminescence, single concentration | 10,000 tested, 55% active | AID 489028, 2010 | Mdm2-MdmX binding, luminescent assay | inhibition, % at 8 µM | shares compounds with Mdm2 MdmX PPI; in the data active = inhibition above about 40%
Full FLuc ctr – full-length luciferase signal inhibition, confirmation, counter-screen for Mdm2/MdmX interaction inhibitor project, cell-based, single concentration, SaOS-2 | shares compounds with Mdm2 MdmX PPI | SaOS-2 full-length luciferase counterscreen, luminescence | inhibition, % at 8 µM | 6,200 tested, 77% active;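 active = mean inhibition at 8 µM reaching about 37%, which flags the compound as non-specific, limit read from the data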;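 note: p53-null SaOS-2 cells with luciferase driven by a doxycycline-inducible promoter; compound on cells about two nights before reading with doxycycline added after day one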
The depositor's hits bear a star; u = inconclusive; x = no result given. Sampled rows, rich in hits. Any-hit rate of the full collection: about 9.4%.

SMILES	L major viab	Beta cell apopt	SKKanGAS inh	Mdm2 MdmX PPI	T cruzi repl	CSC inhib	Mdm2 MdmX conf	Full FLuc ctr
O=C(C[C@H]1C[C@H](C(=O)N2CCCCC2)[C@@]2(CCc3ccccc3)c3[nH]c4ccc(Cl)cc4c3CCN2C1=O)NCCc1ccccn1	x	x	x	26	x	x	x	x
COc1ccc(S(=O)(=O)N(C)C[C@H]2Oc3ccc(NC(=O)Nc4ccc(C(F)(F)F)cc4)cc3C(=O)N([C@H](C)CO)C[C@@H]2C)cc1	x	7	x	74*	x	21	8	x
Cc1ccccc1C(=O)Nc1ccc2c(c1)CCCN2C(=O)c1cccs1	x	14	-2	84*	3	-9	68*	40*
COc1cccc(CN2CCN(S(=O)(=O)c3ccc(Cl)s3)CC2)c1	x	x	5	-14	-2	8	x	x
CC1(C)CC(NC(=O)c2ccc(Cl)c(S(=O)(=O)N(Cc3ccccc3)c3ccccc3)c2)CC(C)(C)N1	x	x	0	99*	39	-4	93*	48*
COc1ccc2nc(C)cc(Nc3ccc(C)cc3)c2c1	x	x	-1	18	29	x	x	x
CCN(CC)S(=O)(=O)c1ccc(Cl)c(NC(=S)NC(=O)C2CCCC2)c1	x	15	x	50*	x	8	15	x
O=C(Nc1nc2ccccc2[nH]1)c1cccs1	29	9	9	-80	-3	3	x	x
Cc1ccc(NC(=S)NCCSc2ccc(Cl)cc2)cc1	28	-12	8	-15	51	11	x	x
COc1ccc(-c2cn[nH]c2-c2ccc(OCc3ccc([N+](=O)[O-])cc3)cc2O)cc1	43	-2	16	86*	21	53	77*	22
COc1ccccc1C(=O)Nc1nc2ccccc2[nH]1	x	93*	90*	98*	11	95*	95*	6
Cc1cccc(N2CCN(C(=O)c3cccc(N4CCCC4=O)c3)C(C)C2)c1 (stereo not given)	x	7	0	55*	-18	-4	60*	50*
Nc1c(S(=O)(=O)c2ccccc2)c2nc3ccccc3nc2n1/N=C/c1cccc(O)c1	91*	14	56*	67*	43	104*	15	x
CS(=O)(=O)N1CCN(c2ccc([N+](=O)[O-])c3cccnc23)CC1	x	-4	-3	-16	6	-1	x	x
Cc1ccc2sc(N(CCCN(C)C)C(=O)c3ccc(S(=O)(=O)N(C)Cc4ccccc4)cc3)nc2c1C	x	x	40	100*	60*	-7	49*	46*
COc1ccc(NC(=O)CN(C)C(=O)/C=C/c2cn(-c3ccccc3)nc2-c2cccs2)cc1	x	-4	7	13	6	2	x	x
COC(=O)[C@@]1(Cc2ccc(F)cc2)[C@H]2c3cc(C(=O)N(C)C)n(Cc4ccccc4)c3C[C@H]2CN1C(=O)c1ccccc1	39	10	x	5	x	15	x	x
O=C(O)CCCNc1cc(N2CCC3(CC2)OCCO3)c2noc3c2c1C(=O)c1ccccc1-3	16	x	x	27	x	38	x	x
CCN1CCN(c2ccc(N3CCN(C(=O)c4ccc(Br)o4)CC3)nn2)CC1	x	x	-14	-18	21	71	x	x
CCN(CC)c1ccc2c(cc1=O)[C@@H](NC)CCc1cc(OC)c(OC)c(OC)c1-2	x	39	2	69*	35	56	61*	90*
O=C(c1ccco1)N1CCN(C(=S)NCc2ccc(F)cc2)CC1	x	-2	-5	10	-1	-8	x	x
COCCNC(=O)c1cn(C)c2ccccc2c1=O	2	-4	5	4	-4	-11	x	x
Cc1ccc(C2Oc3ccccc3C3=C2C(c2cccs2)n2ncnc2N3)cc1 (stereo not given)	51*	21	100*	58*	36	61	70*	37*

Source: PubChem
